Fibroblast inh = blocks proliferation of human lung fibroblasts; LL 47 human lung fibroblast viability, ATP luminescence; stronger effect = lower value; viability, % at 10 µM; 85,000 tested, 1.1% active; AID 719;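 active = viability at or below 50% in the single dose screen; inactive = viability above 50%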;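 also: compound exposure lasted 72 h before the ATP readout; 100% = median luminescence of untreated cell-only wells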
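Test system: LL 47 human lung fibroblasts; Quantity: 1,150 cells/well; Buffer or medium: IMEM plus 15% FBS; Dosing: tenfold compound dosing solution, DMSO at 0.1%; Timing: overnight cell rest, 72 h compound treatment at 37 °C; Detection: ATP-based CellTiter-Glo luminescent readout; Read-out basis: viability percentage against median untreated-cell control; Controls: cell-only wells, no compound.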
H69AR inhibit = blocks growth of human H69AR lung tumor cells | 85,000 tested, 6% active | viability, % at 10 µM | H69AR lung tumor viability, ATP luminescence, 72 h; stronger effect = lower value;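 active = viability at or below 40%; inactive = viability above 40%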;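 also: multidrug resistant small cell line overexpressing MRP-1 efflux transporter; 100% = mean luminescence of untreated control wells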
HCT116 PTEN-null = suppresses growth of cells with PTEN deletion; HCT116 PTEN-null viability, CellTiter-Glo, 60 h; stronger effect = lower value; viability, % at 10 µM; 140,000 tested, 1.2% active;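 active = viability at or below a set limit, 4 SD under the median of all tested compounds, cut at about 3.7% in these data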;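 also: PTEN knockout HCT116 line with beta catenin targeted HCT116 as companion control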
HCT116 bCat-KO = beta-catenin-lacking colon tumor cell growth suppression; HCT116 beta-catenin knockout viability, CellTiter-Glo, 60 h; stronger effect = lower value; viability, % at 10 µM; 140,000 tested, 1.5% active;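 active = viability at or under a set limit, the compound median less 4 SD, cut at about 6% in these data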;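 also: 0% = Hyamine 1622 control at 20 µM and 100% = untreated cell control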
HUVEC prolif 384 = human endothelial cell proliferation inhibition. HUVEC proliferation, CellTiter-Glo luminescence, 72 h; stronger effect = lower value. viability, % at 10 µM (by protocol). AID 648. 86,000 tested, 1.1% active;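 active = viability at or below 30%; inactive = viability above 30%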;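 also: 100% = median luminescence of DMSO-only cell control wells on each plate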
Active calls of the source: *; . = no result shown. The entries come from a sample that favours hits as a whole.

SMILES	Fibroblast inh	H69AR inhibit	HCT116 PTEN-null	HCT116 bCat-KO	HUVEC prolif 384
CC(C)(C)NC1=CC(=O)OC12CCCCC2	103	101	103	118	93
COc1cc(C(=O)NCC(=O)N/N=C(/C)c2cccs2)cc(OC)c1OC	.	.	89	96	.
Cc1cc(C)c(S(=O)(=O)Nc2ccc(O)c(Sc3ncn[nH]3)c2)c(C)c1	.	.	94	97	.
COCCCN1CN(Cc2ccccc2)CNC1=S	.	.	97	90	.
Cc1ncc(N=Nc2ccccc2)c(-c2ccccc2)n1	.	.	87	87	.
O=c1[nH][nH]c(-c2ccccc2O)c1C(C[N+](=O)[O-])c1cccc(Cl)c1 (stereo not given)	.	.	8	5.9*	.
COc1cc(C)nc(NCc2ccccc2)n1	91	92	100	97	99
CCOC(=O)C1CCCN(C(=O)c2ccc(OCC)cc2)C1 (stereo not given)	102	93	107	97	97
Cc1[nH][nH]c(=O)c1C(c1ccc(-c2ccc(Cl)cc2Cl)o1)c1c(C)[nH][nH]c1=O	.	.	89	93	.
COC(=O)/C=c1/s/c(=C(\C#N)C(=O)NCc2ccco2)n(-c2ccc(C)cc2)c1=O	104	100	96	89	96
Cc1cc(C)c2c(N)c3ccccc3nc2n1	.	.	3.2*	2.9*	.
CN1CCN(c2ccc(Cl)cc2NC(=O)c2nn(-c3ccccc3)c(=O)c3ccccc23)CC1	97	4.9*	70	80	82
COc1cc(Cl)c(C)cc1NC(=O)COC(=O)/C=C/c1c(C)nn(C2CCS(=O)(=O)C2)c1Cl (stereo not given)	65	33*	82	86	56
O=C(COC(=O)c1cc(-c2cccs2)nc2ccccc12)NCc1ccco1	103	89	104	97	92
COc1ccc(N2CCN(CC(=O)Nc3ccc(-n4cnnn4)cc3)CC2)cc1	.	.	85	82	.
O=C(Nc1ncnc2sc3c(c12)CCC3)c1ccco1	88	89	97	100	92
CC(C)c1ccc(O)c(NC(=O)c2ncn[nH]2)c1	100	82	92	95	97
Cn1c(C(=O)NCCCN2CCc3ccccc3C2)cc2c(=O)n(C)c3ccccc3c21	67	35*	53	46	52
Cc1sc2nc(SCC(=O)N3CCCCC3)[nH]c(=O)c2c1C	102	77	88	87	84
Cc1cccn2c(=O)c3cc(C(=O)NC(C)c4ccccc4)c(=N)n(CCCn4ccnc4)c3nc12 (stereo not given)	68	12*	.	.	65
Cc1cc(NC(=O)CCC(=O)N(c2ccc(F)cc2)C(C(=O)NC2CCCC2)c2ccncc2)no1 (stereo not given)	105	91	96	88	89
C=Cn1ccnc1P(=S)(c1ccc2c(c1)c1ccccc1n2CC)c1nccn1C=C	52	13*	12	25	41
CN1CCN(c2ccc(Cl)cc2NC(=O)c2cccc(S(=O)(=O)N(C)C)c2)CC1	84	26*	75	69	57
CCOC(=O)C1=C(Cc2ccc(OC)cc2)C(=O)c2ccccc2C1=O	94	1.8*	80	74	70
CCOc1ccc(C2Nc3cccc4cccc(c34)N2)cc1OC	93	91	63	54	77
SMILES	Fibroblast inh	H69AR inhibit	HCT116 PTEN-null	HCT116 bCat-KO	HUVEC prolif 384
COc1ccccc1NS(=O)(=O)c1cc(NC(=O)Nc2ccc(Cl)cc2Cl)ccc1N1CCCCC1	.	.	47	47	.
CCOC(=O)CC(N)c1ccc2c(c1)OCO2 (stereo not given)	92	91	101	102	97
CNC(=O)COC(=O)c1cc(NC(=O)c2ccco2)c(OC)c(OC)c1	.	.	99	86	.
CCCCOc1ccc(C(=O)NNC(=S)NC(=O)CC)cc1	.	.	5	4.5*	.
Cn1c(=O)c2c(SCC(=O)N3CCOCC3)nc(CC(C)(C)C)nc2n(C)c1=O	35*	24*	61	49	45
COc1ccc(-c2onc(C)c2-c2ccccc2)c(O)c1	95	31*	52	50	85
CCCc1nc(SCC(=O)N2CCC(Cc3ccccc3)CC2)c2c(=O)n(C)c(=O)n(C)c2n1	105	42	1.4*	8	3.2*
CCOC(=O)N1CC=C2C(C#N)=C(N)C(C#N)(C#N)[C@H](c3ccc(OCC)c(OCC)c3)[C@H]2C1	79	26*	97	94	60
Cc1cc(C)cc(OCC(=O)Nc2ccccc2C(=O)NCc2ccco2)c1	101	75	92	94	80
COCCOC(=O)c1[nH]c2c(c1C)C(=O)CC(c1ccccc1)C2 (stereo not given)	56	39*	20	17	43
Cc1ccc(-c2nn3c(-c4cccc(Cl)c4)nnc3s2)cc1	98	21*	.	.	72
C=CCn1c(SCC(O)Cn2c3ccccc3c3ccccc32)nnc1-c1ccco1 (stereo not given)	87	26*	78	86	62
CCN(CC)C(=O)N1CCc2ccccc2C1CN1C(=O)c2ccccc2C1=O (stereo not given)	102	77	.	.	96
Cc1ccc2nc(C)/c(=N\O)c(C)nc2c1	98	6.8*	87	88	93
Cc1ccc2c(C)[nH]c(=O)cc2c1	94	72	78	60	79
O=C(Nc1ccc2c(c1)OCO2)C1CCCCN1S(=O)(=O)c1ccc(F)cc1 (stereo not given)	92	74	69	74	41
O=C(NCc1ccccc1)c1cc(-c2cccc(O)c2)on1	100	97	.	.	94
CCC1(c2ccc(F)cc2)NC(=O)N(CC(=O)Nc2ccc(-c3nc4ccc(C)cc4s3)cc2)C1=O (stereo not given)	.	.	1.3*	1.1*	.
CC(C)n1cc(NC(=O)c2cc(-c3ccccc3)on2)cn1	73	21*	25	24	70
O=C(Cn1cnc2c(oc3ccccc32)c1=O)NCCc1ccccc1	100	95	.	.	83
Cc1ccc(-n2nnnc2-c2ccco2)cc1	96	95	97	98	96
CCOC(=O)N1CCC(NS(=O)(=O)c2cc3c(cc2Cl)NC(=O)CO3)CC1	60	25*	4	3.9*	65
Nc1ccc2nc(-c3ccc(N)c(Cl)c3)[nH]c2c1	105	50	65	66	86
COc1ccc(NC(=O)CC(c2ccc(F)cc2)c2ccc(OC(C)C)cc2)cc1 (stereo not given)	.	.	91	79	.
Cc1ccc2c(c1)c1c3n2CCCN(Cc2ccccc2)C3CCC1 (stereo not given)	86	36*	76	78	82
SMILES	Fibroblast inh	H69AR inhibit	HCT116 PTEN-null	HCT116 bCat-KO	HUVEC prolif 384
CCOC(=O)c1[nH]c(COC(=O)CCCOc2ccccc2)c(C(=O)OCC)c1C	90	87	.	.	92
c1cnn(-c2nc(N3CCOCC3)nc(N3CCOCC3)n2)c1	49*	77	66	61	58
COC(=O)c1ccc(NC(=O)CSc2nnc(-c3ccccc3)n2C)cc1	82	91	90	88	92
COc1ccc(-c2cn[nH]c2-c2ccc(OCc3ccc([N+](=O)[O-])cc3)cc2O)cc1	.	.	36	51	.
Cc1ccc(-c2cc3c(nn2)-c2ccccc2C3=O)cc1	47*	12*	.	.	58
Cc1csc(NC(=O)Nc2ccc(Cl)cc2)n1	95	100	91	85	92
CN1CCc2c(sc3nc(SCC(=O)N4CCOCC4)nc(N)c23)C1	96	89	91	88	98
COc1ccccc1-n1c(SCC(=O)NC2CCCCC2)nc2c(c1=O)SCC2	95	79	95	89	92
Cn1c(=O)c(NCCO)c2c3c(cccc31)C(=O)c1ccccc1-2	100	55	92	92	46
CCOC(=O)C(C(C)=O)c1c(Br)c(O)c(O)c2c(C(=O)c3ccc(C)cc3)coc12 (stereo not given)	10*	1.4*	1.7*	1.3*	60
CCC(=O)NC(=S)NNC(=O)c1ccc(OC)cc1	.	.	29	38	.

Source: PubChem (SRMLSC)
